# Legend:
# Type in all cases: functional
# [1] = system: Escherichia coli; test: Antimicrobial activity against Escherichia coli isolate 547T expressing beta-lactamase KPC2 and PFGE cluster 4 isolated from blood of patient by agar dilution method
# Procedure, shortened: (§1)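 Transformant strains. Plasmids purified from the clinical isolates were electroporated into E. coli DH10B. Transformants were selected on LB agar with 100 μg/ml ampicillin, and colonies were PCR-screened for blaKPC before susceptibility testing.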
# [2] = system: Escherichia coli; test: Antimicrobial activity against Escherichia coli isolate 329 expressing beta-lactamase KPC2, CTX-M-2, TEM and PFGE cluster 2 isolated from blood of patient by agar dilution method
# Procedure, shortened: (§2)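 Clinical carbapenem-resistant E. coli isolates from the hospital, February 2005 to October 2008. Carbapenem MICs were determined by agar dilution following CLSI protocols.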
# [3] = system: Escherichia coli; test: Antimicrobial activity against Escherichia coli isolate 339 expressing beta-lactamase KPC2, TEM and PFGE cluster 5 isolated from peritoneal fluid of patient by agar dilution method; procedure, shortened: as §2
# [4] = system: Escherichia coli; test: Antimicrobial activity against Escherichia coli isolate 540 expressing beta-lactamase KPC2, TEM and PFGE cluster 4 isolated from synovial fluid of patient by agar dilution method; procedure, shortened: as §2
# [5] = system: Escherichia coli; test: Antimicrobial activity against Escherichia coli isolate 329T expressing beta-lactamase KPC2 and PFGE cluster 2 isolated from blood of patient by agar dilution method; procedure, shortened: as §1
# [6] = system: Escherichia coli; test: Antimicrobial activity against Escherichia coli isolate 360 expressing beta-lactamase KPC2, CTX-M-15, OXA-9, TEM and PFGE cluster 1 isolated from urine of patient by agar dilution method; settings: isolate 360, Urine
# Procedure, shortened: (§3)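 Clinical carbapenem-resistant E. coli isolates collected Feb 2005–Oct 2008. Carbapenem MICs determined by agar dilution following CLSI protocols.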
# [7] = system: Escherichia coli; test: Antimicrobial activity against Escherichia coli isolate 1679 expressing beta-lactamase KPC2, SHV-12, TEM and PFGE cluster 6 isolated from peritoneal fluid of patient by agar dilution method; procedure, shortened: as §2
# [8] = system: Escherichia coli; test: Antimicrobial activity against Escherichia coli DH10B by Etest; settings: K-12 DH10B
# [9] = system: Escherichia coli; test: Antimicrobial activity against Escherichia coli isolate 157T expressing beta-lactamase KPC2 and PFGE cluster 3 isolated from urine of patient by agar dilution method; procedure, shortened: as §1
# [10] = system: Escherichia coli; test: Antimicrobial activity against Escherichia coli isolate 1679T expressing beta-lactamase KPC2, TEM and PFGE cluster 6 isolated from peritoneal fluid of patient by agar dilution method; procedure, shortened: as §1
# [11] = system: Escherichia coli; test: Antimicrobial activity against Escherichia coli isolate 544 expressing beta-lactamase KPC2, TEM and PFGE cluster 4 isolated from abscess of patient by agar dilution method; procedure, shortened: as §2
# [12] = system: Escherichia coli; test: Antimicrobial activity against Escherichia coli isolate 386 expressing beta-lactamase KPC2, CTX-M-15, OXA-9, TEM and PFGE cluster 1 isolated from wound of patient by agar dilution method; procedure, shortened: as §3
# [13] = system: Escherichia coli; test: Antimicrobial activity against Escherichia coli isolate 543 expressing beta-lactamase KPC2, CTX-M-15, TEM and PFGE cluster 4 isolated from synovial fluid of patient by agar dilution method; procedure, shortened: as §2
# [14] = system: Escherichia coli; test: Antimicrobial activity against Escherichia coli isolate 157 expressing beta-lactamase KPC2, CTX-M-15, TEM and PFGE cluster 3 isolated from urine of patient by agar dilution method; settings: isolate 157, Urine; procedure, shortened: as §3
# [15] = system: Escherichia coli; test: Antimicrobial activity against Escherichia coli isolate 543T expressing beta-lactamase KPC2 and PFGE cluster 4 isolated from synovial fluid of patient by agar dilution method; procedure, shortened: as §1
# [16] = system: Escherichia coli; test: Antimicrobial activity against Escherichia coli isolate 386T expressing beta-lactamase KPC2, OXA-9 and PFGE cluster 1 isolated from wound of patient by agar dilution method; procedure, shortened: as §1
# [17] = system: Escherichia coli; test: Antimicrobial activity against Escherichia coli isolate 339T expressing beta-lactamase KPC2 and PFGE cluster 5 isolated from peritoneal fluid of patient by agar dilution method; procedure, shortened: as §1
# [18] = system: Escherichia coli; test: Antimicrobial activity against Escherichia coli isolate 547 expressing beta-lactamase KPC2, TEM and PFGE cluster 4 isolated from blood of patient by agar dilution method; procedure, shortened: as §3
# [19] = system: Escherichia coli; test: Antimicrobial activity against Escherichia coli isolate 360T expressing beta-lactamase KPC2, OXA-9 and PFGE cluster 1 isolated from urine of patient by agar dilution method; procedure, shortened: as §1
SMILES,MIC [1] [µg/mL],MIC [2] [µg/mL],MIC [3] [µg/mL],MIC [4] [µg/mL],MIC [5] [µg/mL],MIC [6] [µg/mL],MIC [7] [µg/mL],MIC [8] [µg/mL],MIC [9] [µg/mL],MIC [10] [µg/mL],MIC [11] [µg/mL],MIC [12] [µg/mL],MIC [13] [µg/mL],MIC [14] [µg/mL],MIC [15] [µg/mL],MIC [16] [µg/mL],MIC [17] [µg/mL],MIC [18] [µg/mL],MIC [19] [µg/mL]
C[C@@H](O)[C@H]1C(=O)N2C(C(=O)O)=C(S[C@@H]3CN[C@H](C(=O)Nc4cccc(C(=O)O)c4)C3)[C@H](C)[C@H]12,0.25,32,16,16,4,8,32,0.023,4,1,16,8,16,8,2,1,4,8,1
C[C@@H](O)[C@H]1C(=O)N2C(C(=O)O)=C(S[C@@H]3CN[C@H](CNS(N)(=O)=O)C3)[C@H](C)[C@H]12 [DORIPENEM],< 0.5,4,1,1,1,1,8,< 0.5,1,0.5,1,1,2,2,< 0.5,< 0.5,0.5,< 0.5,< 0.5

# From ChEMBL document CHEMBL1671686, “Carbapenem-resistant KPC-2-producing Escherichia coli in a Tel Aviv Medical Center, 2005 to 2008” (2010)
